Test results: ChEMBL document CHEMBL1126128, “Nonprostanoid prostacyclin mimetics. 3. Structural variations of the diphenyl heterocycle moiety” (J Med Chem, 1992)

experiment: Compound was tested for inhibition of ADP-induced aggregation of blood platelets in human platelet rich plasma at >82 uM concentration; format: functional; details: not given
Method in brief: (§1)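 Human platelet-rich plasma with aggregation triggered by ADP and followed by aggregometry. Each test acid was run at one stated upper concentration, and the read-out is percent inhibition of aggregation at that concentration. Each value is from a single experiment or is the mean of duplicate determinations.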

SMILES | Inhibition [%]
O=C(O)COc1cccc(-n2cnc(-c3ccccc3)c2-c2ccccc2)c1 | 18

experiment: Compound was tested for inhibition of ADP-induced aggregation of blood platelets in human platelet rich plasma at >32 uM concentration; format: functional; details: not given; method in brief: as §1

SMILES | Inhibition [%]
O=C(O)CCCCOc1cccc(-n2cnc(-c3ccccc3)c2-c2ccccc2)c1 | 23

experiment: Compound was tested for inhibition of ADP-induced aggregation of blood platelets in human platelet rich plasma at >68 uM concentration; format: functional; details: not given; method in brief: as §1

SMILES | Inhibition [%]
O=C(O)COc1cccc(CCc2nc(-c3cccc(Cl)c3)c(-c3cccc(Cl)c3)o2)c1 | 0

experiment: Compound was tested for inhibition of ADP-induced aggregation of blood platelets in human platelet rich plasma at >60 uM concentration; format: functional; details: not given; method in brief: as §1

SMILES | Inhibition [%]
O=C(O)COc1cccc(CCc2nc(-c3ccc(C(F)(F)F)cc3)c(-c3ccc(C(F)(F)F)cc3)o2)c1 | 1

experiment: Compound was tested for inhibition of ADP-induced aggregation of blood platelets in human platelet rich plasma at >78 uM concentration; format: functional; details: not given; method in brief: as §1

SMILES | Inhibition [%]
O=C(O)COc1cccc(CCc2nc(C3CCCCC3)c(C3CCCCC3)o2)c1 | 25

experiment: Compound was tested for inhibition of ADP-induced aggregation of blood platelets in human platelet rich plasma at >75 uM concentration; format: functional; details: not given; method in brief: as §1

SMILES | Inhibition [%]
Cc1cccc(-c2nc(CCc3cccc(OCC(=O)O)c3)oc2-c2cccc(C)c2)c1 | 30

experiment: Compound was tested for inhibition of ADP-induced aggregation of blood platelets in human platelet rich plasma at 20 uM concentration; format: functional; details: not given; method in brief: as §1

SMILES | inhibition at 20 µM [%]
O=C(O)COc1cccc(CCc2nc3c4ccccc4c4ccccc4c3o2)c1 | 0

experiment: Compound was tested for inhibition of ADP-induced aggregation of blood platelets in human platelet rich plasma at >65 uM concentration; format: functional; details: not given; method in brief: as §1

SMILES | Inhibition [%]
CSc1ccc(-c2nc(CCc3cccc(OCC(=O)O)c3)oc2-c2ccc(SC)cc2)cc1 | 32

experiment: Compound was tested for inhibition of ADP-induced aggregation of blood platelets in human platelet rich plasma at >76 uM concentration; format: functional; details: not given; method in brief: as §1

SMILES | Inhibition [%]
O=C(O)CCCCOc1ccc(-n2cnc(-c3ccccc3)c2-c2ccccc2)cc1 | 31

experiment: Inhibition of ADP-induced aggregation of human blood platelets in plasma; format: functional; details: not given

SMILES | IC50 [µM]
O=C(O)CCCCCCCCn1cc(-c2ccccc2)c(-c2ccccc2)n1 [listing 1 of 2 here] | 5.8

same assay, conditions: Homo sapiens, Plasma

SMILES | IC50 [µM]
O=C(O)CCCCCCCn1nc(-c2ccccc2)n(-c2ccccc2)c1=O | > 84
O=C(O)COc1cccc(CCc2nnc(-c3ccccc3)n2-c2ccccc2)c1 | 12.7
Cc1nc(-c2ccccc2)c(-c2ccccc2)n1CCCCCCCC(=O)O | 4.4
O=C(O)CCCCCCCCn1nc(-c2ccccc2)c2ccccc2c1=O | > 85
O=C(O)COc1cccc(CCc2cc(-c3ccccc3)n(-c3ccccc3)n2)c1 | 1.67
O=C(O)COc1cccc(CCn2nc(-c3ccccc3)c(-c3ccccc3)c2-c2ccccc2)c1 | 24.5
O=C(O)CCCCCCCSc1nnc(-c2ccccc2)c(-c2ccccc2)n1 | > 74
O=C(O)CCCCOc1ccc(-n2cnc(-c3ccccc3)c2-c2ccccc2)cc1 | > 76
O=C(O)CCCCCCCCc1nnc(-c2ccccc2)n1-c1ccccc1 | > 85
O=C(O)COc1cccc(-n2cnc(-c3ccccc3)c2-c2ccccc2)c1 | > 82
O=C(O)COc1cccc(CCc2nc(-c3ccccc3)c(-c3ccccc3)s2)c1 | 0.86
O=C(O)CCCCCCCn1c(-c2ccccc2)nc(-c2ccccc2)c1-c1ccccc1 | 3.8
O=C(O)COc1cccc(CCc2nc(-c3cccc(F)c3)c(-c3cccc(F)c3)o2)c1 | 17.7
O=C(O)COc1cccc(CCc2nc(-c3ccsc3)c(-c3ccsc3)o2)c1 | 17
O=C(O)CCCCCCCCOc1ncc(-c2ccccc2)c(-c2ccccc2)n1 | > 79
O=C(O)COc1cccc(CCc2nc(-c3ccccc3)c(-c3ccccc3)[nH]2)c1 | 2.88
O=C(O)CCCCCCCn1cc(-c2ccccc2)c(-c2ccccc2)nc1=O | 25.6
O=C(O)CCCCCCCSc1nnc(-c2ccccc2)c(-c2ccccc2)c1-c1ccccc1 | > 65
O=C(O)CCCCCCCCn1cc(-c2ccccc2)c(-c2ccccc2)n1 [listing 2 of 2 here] | 4.5
O=C(O)CCCCCCCc1nnc(-c2ccccc2)n1-c1ccccc1 | > 88
O=C(O)COc1cccc(/C=C/c2nnc(-c3ccccc3)n2-c2ccccc2)c1 | 2.99
O=C(O)COc1cccc(CCc2nc(C3CCCCC3)c(C3CCCCC3)o2)c1 | > 78

SMILES | IC50 [µM]
O=C(O)CCCCCCCCn1nc(-c2ccccc2)c(-c2ccccc2)c(-c2ccccc2)c1=O | > 67
O=C(O)COc1cccc(CCc2nc(-c3cccs3)c(-c3cccs3)o2)c1 | 7.4
O=C(O)COc1ccc(-n2cnc(-c3ccccc3)c2-c2ccccc2)cc1 | > 84
CCc1ccc(-c2nc(CCc3cccc(OCC(=O)O)c3)oc2-c2ccc(CC)cc2)cc1 | 28.3
COc1ccc(-c2nc(CCc3cccc(OCC(=O)O)c3)oc2-c2ccc(OC)cc2)cc1 | 5.2
O=C(O)CCCCCCCn1nc(-c2ccccc2)c(-c2ccccc2)c(-c2ccccc2)c1=O | > 68
O=C(O)COc1ccc(CCc2nnc(-c3ccccc3)n2-c2ccccc2)cc1 | > 80
O=C(O)CCCCCCCCn1nc(-c2ccccc2)c(-c2ccccc2)cc1=O | 7.2
O=C(O)CCCOc1ccc(-n2cnc(-c3ccccc3)c2-c2ccccc2)cc1 | 29.2
O=C(O)CCCCCCCCCc1nnc(-c2ccccc2)n1-c1ccccc1 | > 82
O=C(O)CCCCCCCCn1ccc(C(c2ccccc2)c2ccccc2)n1 | > 80
O=C(O)COc1cccc(CCn2nc(-c3ccccc3)c(-c3ccccc3)cc2=O)c1 | 1.9
O=C(O)CCCCCCCn1nc(-c2ccccc2)c(-c2ccccc2)cc1=O | 4.1
Cc1ccccc1-c1nc(CCc2cccc(OCC(=O)O)c2)oc1-c1ccccc1C | 11.6
O=C(O)CCCCCCCCn1nc(-c2ccccc2)c(-c2ccccc2)nc1=O | 4.9
O=C(O)CCCCCCCCn1c(-c2ccccc2)nc(-c2ccccc2)c1-c1ccccc1 | 3.9
Cc1cccc(-c2nc(CCc3cccc(OCC(=O)O)c3)oc2-c2cccc(C)c2)c1 | > 75
O=C(O)CCCCCCCn1cnc(-c2ccccc2)c1-c1ccccc1 | 8.19
O=C(O)CCCCCCCCn1cc(-c2ccccc2)c(-c2ccccc2)nc1=O | 29.7
COc1cccc(-c2nc(CCc3cccc(OCC(=O)O)c3)oc2-c2cccc(OC)c2)c1 | 7.2
O=C(O)COc1cccc(CCc2nc3c4ccccc4c4ccccc4c3o2)c1 | > 20
O=C(O)CCCCCCCSc1cc(-c2ccccc2)c(-c2ccccc2)nn1 | > 78

SMILES | IC50 [µM]
O=C(O)COc1cccc(CCc2nc(-c3ccc(Br)cc3)c(-c3ccc(Br)cc3)o2)c1 | 12.6
O=C(O)CCCCCCCn1c(C(F)(F)F)nc(-c2ccccc2)c1-c1ccccc1 | 4.64
O=C(O)COc1cccc(CCc2cc(-c3ccccc3)n(C(c3ccccc3)c3ccccc3)n2)c1 | > 63
O=C(O)COc1cccc(CCc2nc(-c3ccc(C(F)(F)F)cc3)c(-c3ccc(C(F)(F)F)cc3)o2)c1 | > 60
O=C(O)COc1cccc(Cn2cnc(-c3ccccc3)c2-c2ccccc2)c1 | > 82
O=C(O)COc1cccc(CCn2cnc(-c3ccccc3)c2-c2ccccc2)c1 | 5
O=C(O)CCCCCCCCN1C(=O)C(c2ccccc2)N(c2ccccc2)C1=O (stereo not drawn) | 29.4
O=C(O)COc1ccc(/C=C/c2nnc(-c3ccccc3)n2-c2ccccc2)cc1 | > 80
CSc1ccc(-c2nc(CCc3cccc(OCC(=O)O)c3)oc2-c2ccc(SC)cc2)cc1 | > 65
O=C(O)CCCCCCCCn1nc(-c2ccccc2)n(-c2ccccc2)c1=O | 4.1
O=C(O)CCCCCCCOc1ncc(-c2ccccc2)c(-c2ccccc2)n1 | 35.9
O=C(O)COc1cccc(CCC(=O)NCC(c2ccccc2)c2ccccc2)c1 | > 79
O=C(O)CCCCCCCCCCN(C(=O)c1ccccc1)c1ccccc1 | > 84
O=C(O)CCCCCCCCN1C(=O)NC(c2ccccc2)(c2ccccc2)C1=O | > 78
O=C(O)COc1cccc(CCn2nnc(C(c3ccccc3)c3ccccc3)n2)c1 | 3.6
O=C(O)CCCCCCCCn1nnc(C(c2ccccc2)c2ccccc2)n1 | 10.7
O=C(O)CCCCCCCCn1c(=O)c2ccccc2n(-c2ccccc2)c1=O | > 81
O=C(O)COc1cccc(CCC(=O)NC(c2ccccc2)c2ccccc2)c1 | > 82
O=C(O)CCCOc1cccc(-n2cnc(-c3ccccc3)c2-c2ccccc2)c1 | < 80
O=C(O)COc1cccc(CCc2nc(-c3ccccc3F)c(-c3ccccc3F)o2)c1 | 1.4
O=C(O)COc1cccc(CCc2nc(-c3ccc(Cl)cc3)c(-c3ccc(Cl)cc3)o2)c1 | 17.1
O=C(O)COc1cccc(CCn2nc(-c3ccccc3)n(-c3ccccc3)c2=O)c1 | 1.57

SMILES | IC50 [µM]
O=C(O)CCCCCCCn1nc(-c2ccccc2)c(-c2ccccc2)nc1=O | 7.9
O=C(O)CCCCCCCCn1nccc1C(c1ccccc1)c1ccccc1 | > 82
Cc1nc(-c2ccccc2)c(-c2ccccc2)n1CCCCCCCCC(=O)O | 3.04
O=C(O)CCCCCCCCc1nc(-c2ccccc2)c(-c2ccccc2)o1 | 6.6
O=C(O)CCCCCCCn1cc(-c2ccccc2)c(-c2ccccc2)n1 | 1.38
O=C(O)COc1cccc(CCn2nc(-c3ccccc3)c(-c3ccccc3)nc2=O)c1 | 2.1
O=C(O)CCCCCCCCn1nc(-c2ccccc2)c(-c2ccccc2)c1-c1ccccc1 | 0.4
O=C(O)CCCCOc1cccc(-n2cnc(-c3ccccc3)c2-c2ccccc2)c1 | > 32
O=C(O)COc1cccc(CCc2nc(-c3ccc(F)cc3)c(-c3ccc(F)cc3)o2)c1 | 4.8
O=C(O)CCCCCCCn1nnc(C(c2ccccc2)c2ccccc2)n1 | 7.9
O=C(O)CCCCCCCn1nnnc1C(c1ccccc1)c1ccccc1 | > 84
O=C(O)CCCCCCCCn1cnc(-c2ccccc2)c1-c1ccccc1 | 58.4
O=C(O)CCCCCCCCN(C(=O)c1ccccc1)c1ccccc1 | > 90
O=C(O)CCCCCCCn1nc(-c2ccccc2)c2ccccc2c1=O | > 84
O=C(O)CCCCCCCCn1nnnc1C(c1ccccc1)c1ccccc1 | > 81
O=C(O)COc1cccc(CCc2nc(-c3cccc(Cl)c3)c(-c3cccc(Cl)c3)o2)c1 | > 68
O=C(O)COc1cccc(CCn2cc(-c3ccccc3)c(-c3ccccc3)n2)c1 | 0.87
O=C(O)COc1cccc(CCn2ncc(-c3ccccc3)c2-c2ccccc2)c1 | 0.75
O=C(O)CCCCCCCCn1cc(-c2ccccc2)c(-c2ccccc2)c1 | 10.3
Cc1ccc(-c2nc(CCc3cccc(OCC(=O)O)c3)oc2-c2ccc(C)cc2)cc1 | 0.34

experiment: Compound was tested for inhibition of ADP-induced aggregation of blood platelets in human platelet rich plasma at >84 uM concentration; format: functional; details: not given; method in brief: as §1

SMILES | Inhibition [%]
O=C(O)COc1ccc(-n2cnc(-c3ccccc3)c2-c2ccccc2)cc1 | 23

experiment: Compound was tested for inhibition of ADP-induced aggregation of blood platelets in human platelet rich plasma at <80 uM concentration; format: functional; details: not given; method in brief: as §1

SMILES | Inhibition [%]
O=C(O)CCCOc1cccc(-n2cnc(-c3ccccc3)c2-c2ccccc2)c1 | 57
